Results: ChEMBL document CHEMBL4270658, “Synthesis, in vitro and in vivo biological evaluation, COX-1/2 inhibition and molecular docking study of indole-N-acylhydrazone derivatives” (Bioorg Med Chem, 2018)
The source made the active and inactive calls. No cut-off for these calls is given here.

Key:
Mus musculus [1] = assay: Acute toxicity in Swiss mouse assessed as effect on leukocyte level at 2000 mg/kg, po (reference value: 10.8 +/- 6.25 10^3/mm3); type: organism-based; settings: in vivo
Mus musculus [2] = assay: Antiinflammatory activity in carrageenan-induced Swiss mouse assessed as inhibition of paw edema at 15 mg/kg, po pretreated for 1 hr followed by carrageenan challenge measured after 6 hrs by plethysmometric method; type: functional
Mus musculus [3] = assay: Antiinflammatory activity in carrageenan-induced Swiss mouse assessed as inhibition of paw edema at 30 mg/kg, po pretreated for 1 hr followed by carrageenan challenge measured after 5 hrs by plethysmometric method; type: functional
[4] = target: T1, Prostaglandin G/H synthase 2 (Homo sapiens, UniProt P35354); assay: Inhibition of recombinant N-terminal His6-tagged human COX-2 expressed in Baculovirus infected Sf21 cells using arachidonic acid as substrate preincubated for 5 mins followed by substrate addition measured after 1 hr; type: cell-based
T1 sequence (P35354 whole entry): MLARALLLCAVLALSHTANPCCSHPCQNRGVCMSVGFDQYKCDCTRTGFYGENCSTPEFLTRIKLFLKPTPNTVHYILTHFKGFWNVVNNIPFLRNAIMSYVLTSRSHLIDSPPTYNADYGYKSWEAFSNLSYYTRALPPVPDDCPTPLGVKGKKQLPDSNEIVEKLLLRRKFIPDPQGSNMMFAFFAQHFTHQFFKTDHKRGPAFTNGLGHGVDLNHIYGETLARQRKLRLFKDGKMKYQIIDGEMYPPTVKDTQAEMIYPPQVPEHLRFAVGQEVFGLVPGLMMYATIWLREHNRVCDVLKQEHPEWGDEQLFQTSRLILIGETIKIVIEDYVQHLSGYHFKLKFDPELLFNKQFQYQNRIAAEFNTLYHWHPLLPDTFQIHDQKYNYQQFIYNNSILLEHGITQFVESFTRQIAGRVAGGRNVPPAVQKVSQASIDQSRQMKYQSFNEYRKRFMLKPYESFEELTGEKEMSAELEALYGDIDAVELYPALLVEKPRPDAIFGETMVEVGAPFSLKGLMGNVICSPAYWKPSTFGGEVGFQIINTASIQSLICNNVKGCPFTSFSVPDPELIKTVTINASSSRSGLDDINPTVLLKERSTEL

Mus musculus [5] = assay: Acute toxicity in Swiss mouse assessed as effect on hemoglobin levels at 2000 mg/kg, po (reference value: 14.5 +/- 0.6 g/dl); type: organism-based; settings: in vivo
Mus musculus [6] = assay: Acute toxicity in Swiss mouse assessed as effect on mean corpuscular hemoglobin level at 2000 mg/kg, po (reference value: 11.16 +/- 0.53 pg); type: organism-based; settings: in vivo
Splenocyte [7] = assay: Antiinflammatory activity in BALB/c mouse splenocytes assessed as increase of IL-4 level at 11 uM after 24 to 48 hrs by cytometric bead array method; type: functional, cell-based
Outline: (§1)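 Splenocytes from female BALB/c mice (6–8 weeks) isolated on Ficoll-Paque (1.076 g/mL), viability >98% by trypan blue; cultured with 11 μM compound for 24 and 48 h. Supernatant cytokines measured by cytometric bead array on flow cytometer; two independent experiments in triplicate.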

Mus musculus [8] = assay: Antiinflammatory activity in carrageenan-induced Swiss mouse assessed as inhibition of paw edema at 30 mg/kg, po pretreated for 1 hr followed by carrageenan challenge measured after 1 hr by plethysmometric method; type: functional
[9] = Selectivity index, ratio of IC50 for ovine COX-1 to IC50 for recombinant N-terminal His6-tagged human COX-2
Outline: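 COX-1 or COX-2 in 100 mM Tris-HCl pH 8.0 with hematin, compound (in DMSO, 1.5–100 μM) preincubated 5 min at room temperature; started with arachidonic acid plus TMPD, absorbance at 610 nm after 1 h; triplicate; IC50 calculated, selectivity index from COX-1 and COX-2 IC50s.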

Mus musculus [10] = assay: Acute toxicity in Swiss mouse assessed as effect on mean corpuscular hemoglobin concentration level at 2000 mg/kg, po (reference value: 19.5 +/- 0.94%); type: organism-based; settings: in vivo
[11] = Cytotoxicity against mouse J774 macrophages after 72 hrs by Alamar Blue assay; type: cell-based
Mus musculus [12] = assay: Antiinflammatory activity in carrageenan-induced Swiss mouse assessed as inhibition of paw edema at 60 mg/kg, po pretreated for 1 hr followed by carrageenan challenge measured after 1 hr by plethysmometric method; type: functional
Mus musculus [13] = assay: Acute toxicity in Swiss mouse assessed as mortality at 2000 mg/kg, po; type: organism-based; settings: in vivo
Outline: (§2)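 Fixed-dose stepwise procedure following OECD acute oral toxicity guidelines; groups of 3 Swiss Mus musculus mice (20–35 g) dosed orally at 2000 mg kg⁻¹ and observed for clinical signs of pain, suffering and impending death. Test run in duplicate. Animals kept at 22 ± 3 °C, 12 h light/dark, free food and water.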

[14] = target: T2, Prostaglandin G/H synthase 1 (Ovis aries, UniProt P05979); assay: Inhibition of ovine COX-1 using arachidonic acid as substrate preincubated for 5 mins followed by substrate addition measured after 1 hr
T2 sequence (P05979 whole entry): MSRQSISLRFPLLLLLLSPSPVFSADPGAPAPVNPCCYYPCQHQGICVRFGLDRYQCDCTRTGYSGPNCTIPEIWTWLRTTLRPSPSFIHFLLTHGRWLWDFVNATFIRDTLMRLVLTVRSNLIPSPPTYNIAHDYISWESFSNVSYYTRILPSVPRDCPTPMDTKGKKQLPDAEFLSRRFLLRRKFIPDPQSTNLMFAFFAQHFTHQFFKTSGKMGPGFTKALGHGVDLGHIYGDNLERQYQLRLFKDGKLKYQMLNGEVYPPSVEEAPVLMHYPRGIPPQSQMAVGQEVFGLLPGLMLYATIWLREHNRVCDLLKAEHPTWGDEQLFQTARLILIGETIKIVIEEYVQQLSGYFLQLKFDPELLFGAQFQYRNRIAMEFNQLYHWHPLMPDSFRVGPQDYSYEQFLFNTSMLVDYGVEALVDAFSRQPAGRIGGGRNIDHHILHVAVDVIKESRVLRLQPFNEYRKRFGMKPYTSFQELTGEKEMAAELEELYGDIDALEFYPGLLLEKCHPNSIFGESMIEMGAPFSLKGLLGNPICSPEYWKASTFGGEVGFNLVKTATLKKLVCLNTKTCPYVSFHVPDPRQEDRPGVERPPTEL

Mus musculus [15] = assay: Acute toxicity in Swiss mouse assessed as effect on hematocrit levels at 2000 mg/kg, po (reference value: 74.7 +/- 6.05%); type: organism-based; settings: in vivo
Mus musculus [16] = assay: Acute toxicity in Swiss mouse assessed as effect on blood cell levels at 2000 mg/kg, po (reference value: 13.0 +/- 0.9 10^6/mm3); type: organism-based; settings: in vivo
Splenocyte [17] = assay: Antiinflammatory activity in BALB/c mouse splenocytes assessed as inhibition of IFNgamma-induced nitric oxide production at 11 uM after 24 to 48 hrs by Griess method; type: functional, cell-based
Splenocyte [18] = assay: Immunomodulatory activity in BALB/c mouse splenocytes assessed as inhibition of concanavalin A-induced lymphocyte proliferation by measuring [methyl-3H]-thymidine uptake at 50 uM after 48 hrs; type: functional
Outline: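 BALB/c splenocytes (5×10⁶ cells/well) in DMEM, triplicate, with concanavalin A (2 μg mL⁻¹) ± compound 48 h at 37 °C, 5% CO₂, then 1 μCi [methyl-³H]thymidine for 12 h; inhibition from thymidine uptake relative to control; dexamethasone positive control.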

Splenocyte [19] = assay: Antiinflammatory activity in BALB/c mouse splenocytes assessed as increase of IL-10 level at 11 uM after 24 to 48 hrs by cytometric bead array method; type: functional, cell-based; outline: as §1
Splenocyte [20] = assay: Antiinflammatory activity in BALB/c mouse splenocytes assessed as inhibition of TNFalpha level at 11 uM after 24 to 48 hrs by cytometric bead array method; type: functional, cell-based; outline: as §1
Splenocyte [21] = assay: Antiinflammatory activity in BALB/c mouse splenocytes assessed as decrease of IL-6 level at 11 uM after 24 hrs by cytometric bead array method; type: functional, cell-based; outline: as §1
Mus musculus [22] = assay: Antiinflammatory activity in carrageenan-induced Swiss mouse assessed as inhibition of paw edema at 60 mg/kg, po pretreated for 1 hr followed by carrageenan challenge measured after 6 hrs by plethysmometric method; type: functional
Splenocyte [23] = assay: Antiinflammatory activity in BALB/c mouse splenocytes assessed as inhibition of IFNgamma level at 11 uM after 24 to 48 hrs by cytometric bead array method; type: functional, cell-based; outline: as §1
Mus musculus [24] = assay: Acute toxicity in Swiss mouse assessed as occurence of ptosis at 2000 mg/kg, po after 1 hr; type: organism-based; settings: in vivo; outline: as §2
Mus musculus [25] = assay: Acute toxicity in Swiss mouse assessed as effect on mean corpuscular volume at 2000 mg/kg, po (reference value: 57.3 +/- 3.01 […]); type: organism-based; settings: in vivo
Mus musculus [26] = assay: Acute toxicity in Swiss mouse assessed as occurence of irritability at 2000 mg/kg, po after 1 hr; type: organism-based; settings: in vivo; outline: as §2
Splenocyte [27] = assay: Antiinflammatory activity in BALB/c mouse splenocytes assessed as inhibition of IL-2 level at 11 uM after 24 to 48 hrs by cytometric bead array method; type: functional, cell-based; outline: as §1
Mus musculus [28] = assay: Antiinflammatory activity in carrageenan-induced Swiss mouse assessed as inhibition of paw edema at 30 mg/kg, po pretreated for 1 hr followed by carrageenan challenge measured after 6 hrs by plethysmometric method; type: functional
Mus musculus [29] = assay: Antiinflammatory activity in carrageenan-induced Swiss mouse assessed as paw volume at 60 mg/kg, po pretreated for 1 hr followed by carrageenan challenge measured after 1 hr by plethysmometric method (reference value: 59.39 +/- 10.59 […]); type: functional
Mus musculus [30] = assay: Antiinflammatory activity in carrageenan-induced Swiss mouse assessed as inhibition of paw edema at 10 mg/kg, po pretreated for 1 hr followed by carrageenan challenge measured after 6 hrs by plethysmometric method; type: functional
Mus musculus [31] = assay: Antiinflammatory activity in carrageenan-induced Swiss mouse assessed as inhibition of paw edema at 10 mg/kg, po pretreated for 1 hr followed by carrageenan challenge measured after 2 hrs by plethysmometric method; type: functional

N#CCC(=O)N/N=C/c1c[nH]c2ccccc12
Activity (Mus musculus [1]): 3.6 ×10³ /mm3
inhibition in vivo at 15 mg/kg (Mus musculus [2]): 67%
inhibition in vivo at 30 mg/kg (Mus musculus [3]): 100%
IC50 [4]: 1.02 µM
Activity (Mus musculus [5]): 13.6 g/dL
Activity (Mus musculus [6]): 17.05 pg
Activity (Splenocyte [7]): Active
inhibition in vivo at 30 mg/kg (Mus musculus [8]): 88.9%
Ratio IC50 [9]: 1.51
Activity (Mus musculus [10]): 33.8%
CC50 at 72 h [11]: 150 µM
inhibition in vivo at 60 mg/kg (Mus musculus [12]): 74.3%
Activity (Mus musculus [13]): Non-Toxic
IC50 [14]: 1.54 µM
Activity (Mus musculus [15]): 42.5%
Activity (Mus musculus [16]): 8.1 ×10⁶ /mm3
inhibition (Splenocyte [17]): Active
inhibition at 50 µM (Splenocyte [18]): 50.7%
Activity (Splenocyte [19]): Active
inhibition (Splenocyte [20]): inactive
Activity (Splenocyte [21]): inactive
inhibition in vivo at 60 mg/kg (Mus musculus [22]): 92.5%
inhibition (Splenocyte [23]): Active
Activity (Mus musculus [24]): Non-Toxic
Activity (Mus musculus [25]): 51.5 fL
Activity (Mus musculus [26]): Non-Toxic
inhibition (Splenocyte [27]): Active

N#CCC(=O)N/N=C/c1c[nH]c2ccc(Cl)cc12
CC50 at 72 h [11]: 76.9 µM
inhibition at 50 µM (Splenocyte [18]): 1.8%

N#CCC(=O)N/N=C/c1c[nH]c2ccc(Br)cc12
Activity (Mus musculus [1]): 5.9 ×10³ /mm3
inhibition in vivo at 30 mg/kg (Mus musculus [28]): 61.8%
IC50 [4]: 0.25 µM
Activity (Mus musculus [5]): 14.1 g/dL
Activity (Mus musculus [6]): 16.8 pg
Ratio IC50 [9]: 0.72
Activity (Mus musculus [10]): 32.9%
CC50 at 72 h [11]: 144 µM
Activity (Mus musculus [13]): Non-Toxic
IC50 [14]: 0.18 µM
Activity (Mus musculus [15]): 57.6%
Activity (Mus musculus [16]): 8.4 ×10⁶ /mm3
inhibition at 50 µM (Splenocyte [18]): 62.7%
Activity (Mus musculus [29]): 48.33 mL
inhibition in vivo at 60 mg/kg (Mus musculus [22]): 66.3%
Activity (Mus musculus [24]): Non-Toxic
Activity (Mus musculus [25]): 53.6 fL
Activity (Mus musculus [26]): Non-Toxic

COc1ccc2[nH]cc(/C=N/NC(=O)CC#N)c2c1
CC50 at 72 h [11]: 101 µM
inhibition at 50 µM (Splenocyte [18]): 43.7%

COc1ccc2c(c1)c(CC(=O)O)c(C)n2C(=O)c1ccc(Cl)cc1 [INDOMETHACIN]
inhibition in vivo at 10 mg/kg (Mus musculus [30]): 84.1%
inhibition in vivo at 10 mg/kg (Mus musculus [31]): 72.4%

Cc1ccc2[nH]cc(/C=N/NC(=O)CC#N)c2c1
CC50 at 72 h [11]: 200 µM
inhibition at 50 µM (Splenocyte [18]): 15.4%

Cc1cccc2c(/C=N/NC(=O)CC#N)c[nH]c12
CC50 at 72 h [11]: 146 µM
inhibition at 50 µM (Splenocyte [18]): 52.2%

N#CCC(=O)N/N=C/c1c[nH]c2ncccc12
CC50 at 72 h [11]: 107 µM
inhibition at 50 µM (Splenocyte [18]): 52.4%

C[C@@H]1C[C@H]2[C@@H]3CCC4=CC(=O)C=C[C@]4(C)[C@@]3(F)[C@@H](O)C[C@]2(C)[C@@]1(O)C(=O)CO [DEXAMETHASONE]
inhibition at 50 µM (Splenocyte [18]): 74.6%

N#CCC(=O)N/N=C/c1c[nH]c2c1ccc1ccccc12
CC50 at 72 h [11]: 78.5 µM
inhibition at 50 µM (Splenocyte [18]): 1.2%

N#CCC(=O)N/N=C/c1c[nH]c2cccc([N+](=O)[O-])c12
CC50 at 72 h [11]: 66 µM
inhibition at 50 µM (Splenocyte [18]): 31%

N#CCC(=O)N/N=C/c1c[nH]c2ccc(C#N)cc12
CC50 at 72 h [11]: 69.4 µM
inhibition at 50 µM (Splenocyte [18]): 25.7%
